{
  "source": "ChEMBL document CHEMBL5724801",
  "about": "“EUbOPEN Chemogenomics Library - Multiplex” (2024)",
  "key": {"HEK-293T": {"test_system": "HEK-293T", "assay": "Multiplex assay against HEK293T", "type": "toxicity, cell-based", "conditions": "human", "summary_of_the_method": "(§1)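 Cells stained live at seeding with Hoechst33342, BioTracker Green Microtubule Cytoskeleton Dye, MitoTracker Red and Annexin V Alexa Fluor 680 were imaged on a CQ1 microscope at 37°C and 5% CO2 after compound addition. Their classification by CellPathfinder machine-learning gating ran from Hoechst high-intensity objects versus normal cells, to healthy, pyknosed or fragmented nuclei among normal cells, to mitotic or apoptotic among pyknosed cells. Tubulin, mitochondrial-mass and membrane-permeability phenotypes are per cents of healthy-nucleus cells.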"}, "U2OS": {"test_system": "U2OS", "assay": "Multiplex assay against U2OS", "type": "toxicity, cell-based", "conditions": "human", "summary_of_the_method": "as §1"}, "[1]": {"conditions": "12 h, 1 µM, compound concentration 1 uM"}, "[2]": {"conditions": "12 h, 10 µM, compound concentration 10 uM"}, "[3]": {"conditions": "24 h, 1 µM, compound concentration 1 uM"}, "[4]": {"conditions": "24 h, 10 µM, compound concentration 10 uM"}, "[5]": {"conditions": "48 h, 1 µM, compound concentration 1 uM"}, "[6]": {"conditions": "48 h, 10 µM, compound concentration 10 uM"}},
  "note": "“And” between values parts separate entries of the source, which are not always exact repeats. Identical values can stand only once.",
  "data": [
    {"smiles": "CN(C)Cc1cccc(NC(=C2C(=O)Nc3cc(C(=O)N(C)C)ccc32)c2ccccc2)c1", "values": [
      {"measurement": "Population Apoptotic (%)", "setting": "HEK-293T; [1]", "value": "14.71% and 13.93%"},
      {"measurement": "Population Hoechst High Intensity Objects (%)", "setting": "HEK-293T; [1]", "value": 0, "unit": "%"},
      {"measurement": "Population Membrane Permeable-Phenotype (%)", "setting": "HEK-293T; [1]", "value": "2.97% and 0%"},
      {"measurement": "Population Mitochondria Different-Phenotype (%)", "setting": "HEK-293T; [1]", "value": "27.72% and 21.05%"},
      {"measurement": "Population Mitotic Cells (%)", "setting": "HEK-293T; [1]", "value": "85.29% and 86.07%"},
      {"measurement": "Population Normal (%)", "setting": "HEK-293T; [1]", "value": 100, "unit": "%"},
      {"measurement": "Population Pyknosed Nuclei (%)", "setting": "HEK-293T; [1]", "value": "32.08% and 85.31%"},
      {"measurement": "Total Cell Count", "setting": "HEK-293T; [1]", "value": "424 and 143"},
      {"measurement": "Population Apoptotic (%)", "setting": "HEK-293T; [2]", "value": "28.57% and 37.07%"},
      {"measurement": "Population Fragmented Nuclei (%)", "setting": "HEK-293T; [2]", "value": "3.59% and 6.21%"},
      {"measurement": "Population Hoechst High Intensity Objects (%)", "setting": "HEK-293T; [2]", "value": "0.65% and 0%"},
      {"measurement": "Population Membrane Permeable-Phenotype (%)", "setting": "HEK-293T; [2]", "value": "0.65% and 0%"},
      {"measurement": "Population Mitochondria Different-Phenotype (%)", "setting": "HEK-293T; [2]", "value": "22.58% and 0%"},
      {"measurement": "Population Mitotic Cells (%)", "setting": "HEK-293T; [2]", "value": "71.43% and 62.93%"},
      {"measurement": "Population Normal (%)", "setting": "HEK-293T; [2]", "value": "99.35% and 100%"},
      {"measurement": "Population Pyknosed Nuclei (%)", "setting": "HEK-293T; [2]", "value": "45.75% and 80%"},
      {"measurement": "Population Tubulin-Different-Phenotype (%)", "setting": "HEK-293T; [2]", "value": "30.97% and 70%"},
      {"measurement": "Total Cell Count", "setting": "HEK-293T; [2]", "value": "308 and 145"},
      {"measurement": "Population Apoptotic (%)", "setting": "HEK-293T; [3]", "value": "14.29% and 19.69%"},
      {"measurement": "Population Healthy Nuclei (%)", "setting": "HEK-293T; [3]", "value": "68.64% and 31.44%"},
      {"measurement": "Population Hoechst High Intensity Objects (%)", "setting": "HEK-293T; [3]", "value": "0% and 1.52%"},
      {"measurement": "Population Membrane Permeable-Phenotype (%)", "setting": "HEK-293T; [3]", "value": "1.78% and 1.64%"},
      {"measurement": "Population Mitochondria Different-Phenotype (%)", "setting": "HEK-293T; [3]", "value": "11.17% and 11.48%"},
      {"measurement": "Population Mitotic Cells (%)", "setting": "HEK-293T; [3]", "value": "85.71% and 80.31%"},
      {"measurement": "Population Normal (%)", "setting": "HEK-293T; [3]", "value": "100% and 98.48%"},
      {"measurement": "Population Tubulin-Different-Phenotype (%)", "setting": "HEK-293T; [3]", "value": "15.48% and 9.84%"},
      {"measurement": "Total Cell Count", "setting": "HEK-293T; [3]", "value": "574 and 197"},
      {"measurement": "Population Apoptotic (%)", "setting": "HEK-293T; [4]", "value": "47.22% and 65.45%"},
      {"measurement": "Population Fragmented Nuclei (%)", "setting": "HEK-293T; [4]", "value": "1.9% and 4%"},
      {"measurement": "Population Hoechst High Intensity Objects (%)", "setting": "HEK-293T; [4]", "value": 0, "unit": "%"},
      {"measurement": "Population Membrane Permeable-Phenotype (%)", "setting": "HEK-293T; [4]", "value": "1.58% and 2.94%"},
      {"measurement": "Population Mitochondria Different-Phenotype (%)", "setting": "HEK-293T; [4]", "value": "28.85% and 52.94%"},
      {"measurement": "Population Mitotic Cells (%)", "setting": "HEK-293T; [4]", "value": "52.78% and 34.55%"},
      {"measurement": "Population Normal (%)", "setting": "HEK-293T; [4]", "value": 100, "unit": "%"},
      {"measurement": "Population Pyknosed Nuclei (%)", "setting": "HEK-293T; [4]", "value": "29.35% and 73.33%"},
      {"measurement": "Population Tubulin-Different-Phenotype (%)", "setting": "HEK-293T; [4]", "value": "57.71% and 41.18%"},
      {"measurement": "Total Cell Count", "setting": "HEK-293T; [4]", "value": "368 and 150"},
      {"measurement": "Population Fragmented Nuclei (%)", "setting": "HEK-293T; [5]", "value": "9.11% and 4.39%"},
      {"measurement": "Population Healthy Nuclei (%)", "setting": "HEK-293T; [5]", "value": "81.42% and 58.77%"},
      {"measurement": "Population Hoechst High Intensity Objects (%)", "setting": "HEK-293T; [5]", "value": "0.09% and 1.3%"},
      {"measurement": "Population Membrane Permeable-Phenotype (%)", "setting": "HEK-293T; [5]", "value": "9.75% and 2.24%"},
      {"measurement": "Population Mitochondria Different-Phenotype (%)", "setting": "HEK-293T; [5]", "value": "13.07% and 33.58%"},
      {"measurement": "Population Mitotic Cells (%)", "setting": "HEK-293T; [5]", "value": "98.1% and 79.76%"},
      {"measurement": "Population Normal (%)", "setting": "HEK-293T; [5]", "value": "99.91% and 98.7%"},
      {"measurement": "Population Apoptotic (%)", "setting": "HEK-293T; [6]", "value": "35.58% and 37.33%"},
      {"measurement": "Population Fragmented Nuclei (%)", "setting": "HEK-293T; [6]", "value": "1.61% and 2.67%"},
      {"measurement": "Population Healthy Nuclei (%)", "setting": "HEK-293T; [6]", "value": "79.82% and 47.33%"},
      {"measurement": "Population Hoechst High Intensity Objects (%)", "setting": "HEK-293T; [6]", "value": 0, "unit": "%"},
      {"measurement": "Population Membrane Permeable-Phenotype (%)", "setting": "HEK-293T; [6]", "value": "2.91% and 2.82%"},
      {"measurement": "Population Mitochondria Different-Phenotype (%)", "setting": "HEK-293T; [6]", "value": "76.06% and 67.61%"},
      {"measurement": "Population Mitotic Cells (%)", "setting": "HEK-293T; [6]", "value": "64.42% and 62.67%"},
      {"measurement": "Population Normal (%)", "setting": "HEK-293T; [6]", "value": 100, "unit": "%"},
      {"measurement": "Population Pyknosed Nuclei (%)", "setting": "HEK-293T; [6]", "value": "18.57% and 50%"},
      {"measurement": "Population Apoptotic (%)", "setting": "U2OS; [1]", "value": "28.26% and 30.43%"},
      {"measurement": "Population Fragmented Nuclei (%)", "setting": "U2OS; [1]", "value": "2.06% and 3.41%"},
      {"measurement": "Population Healthy Nuclei (%)", "setting": "U2OS; [1]", "value": "87.39% and 83.52%"},
      {"measurement": "Population Hoechst High Intensity Objects (%)", "setting": "U2OS; [1]", "value": 0, "unit": "%"},
      {"measurement": "Population Membrane Permeable-Phenotype (%)", "setting": "U2OS; [1]", "value": "0.52% and 6.8%"},
      {"measurement": "Population Mitochondria Different-Phenotype (%)", "setting": "U2OS; [1]", "value": "0% and 12.24%"},
      {"measurement": "Population Mitotic Cells (%)", "setting": "U2OS; [1]", "value": "71.74% and 69.57%"},
      {"measurement": "Population Normal (%)", "setting": "U2OS; [1]", "value": 100, "unit": "%"},
      {"measurement": "Population Pyknosed Nuclei (%)", "setting": "U2OS; [1]", "value": "10.55% and 13.07%"},
      {"measurement": "Population Tubulin-Different-Phenotype (%)", "setting": "U2OS; [1]", "value": "2.1% and 0.68%"},
      {"measurement": "Total Cell Count", "setting": "U2OS; [1]", "value": "436 and 176"},
      {"measurement": "Population Apoptotic (%)", "setting": "U2OS; [2]", "value": "55.32% and 60.53%"},
      {"measurement": "Population Fragmented Nuclei (%)", "setting": "U2OS; [2]", "value": "3.8% and 4.6%"},
      {"measurement": "Population Healthy Nuclei (%)", "setting": "U2OS; [2]", "value": "81.33% and 73.56%"},
      {"measurement": "Population Hoechst High Intensity Objects (%)", "setting": "U2OS; [2]", "value": 0, "unit": "%"},
      {"measurement": "Population Membrane Permeable-Phenotype (%)", "setting": "U2OS; [2]", "value": "17.12% and 38.28%"},
      {"measurement": "Population Mitotic Cells (%)", "setting": "U2OS; [2]", "value": "44.68% and 39.47%"},
      {"measurement": "Population Normal (%)", "setting": "U2OS; [2]", "value": 100, "unit": "%"},
      {"measurement": "Population Pyknosed Nuclei (%)", "setting": "U2OS; [2]", "value": "14.87% and 21.84%"},
      {"measurement": "Population Tubulin-Different-Phenotype (%)", "setting": "U2OS; [2]", "value": "58.37% and 42.19%"},
      {"measurement": "Total Cell Count", "setting": "U2OS; [2]", "value": "316 and 174"},
      {"measurement": "Population Apoptotic (%)", "setting": "U2OS; [3]", "value": "51.56% and 40%"},
      {"measurement": "Population Fragmented Nuclei (%)", "setting": "U2OS; [3]", "value": "1.88% and 1.95%"},
      {"measurement": "Population Healthy Nuclei (%)", "setting": "U2OS; [3]", "value": "87.2% and 85.85%"},
      {"measurement": "Population Hoechst High Intensity Objects (%)", "setting": "U2OS; [3]", "value": "0.17% and 0%"},
      {"measurement": "Population Membrane Permeable-Phenotype (%)", "setting": "U2OS; [3]", "value": "1.76% and 3.98%"},
      {"measurement": "Population Mitotic Cells (%)", "setting": "U2OS; [3]", "value": "48.44% and 60%"},
      {"measurement": "Population Normal (%)", "setting": "U2OS; [3]", "value": "99.83% and 100%"},
      {"measurement": "Population Pyknosed Nuclei (%)", "setting": "U2OS; [3]", "value": "10.92% and 12.2%"},
      {"measurement": "Population Tubulin-Different-Phenotype (%)", "setting": "U2OS; [3]", "value": "1.96% and 2.27%"},
      {"measurement": "Total Cell Count", "setting": "U2OS; [3]", "value": "587 and 205"},
      {"measurement": "Population Apoptotic (%)", "setting": "U2OS; [4]", "value": "70.87% and 69.84%"},
      {"measurement": "Population Fragmented Nuclei (%)", "setting": "U2OS; [4]", "value": "5.07% and 6.21%"},
      {"measurement": "Population Healthy Nuclei (%)", "setting": "U2OS; [4]", "value": "65.92% and 58.19%"},
      {"measurement": "Population Hoechst High Intensity Objects (%)", "setting": "U2OS; [4]", "value": "0.28% and 0%"}
    ]}
  ]
}
